Measured values published in article PMC9523306 (The Journal of Veterinary Medical Science, 2022).

Key:
Test in all cases: Reverse transcription-PCR, right cerebral cortex
Type in all cases: in vivo, rat
Conditions in all cases: retinoic acid + MCAO animals; 5 mg/kg intraperitoneally for four days before MCAO; ratio of PCR product intensity to β-actin intensity; mean ± S.E.M., n=5
[1] = tested on: Adenosylhomocysteinase mRNA
Summary of the method: (§1)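 Male Sprague-Dawley rats (200–220 g). Test compound was given in PEG/0.9% NaCl/ethanol (70/20/10 by volume), and vehicle was solvent alone. The right MCA origin was occluded by intraluminal 4–0 nylon suture for 24 hr; shams had surgery without the suture. Total RNA from the right cortex (Trizol) was used, with 500 ng reverse-transcribed. PCR ran 28–30 cycles (94°C 30 sec, 54–56°C 30 sec, 72°C 1 min), then 1% agarose, UV, densitometry. Two-way ANOVA, Scheffe post-hoc.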

[2] = tested on: Isocitrate dehydrogenase [NAD^+] subunit α mRNA
Summary of the method: as §1

[3] = tested on: glycerol-3-phosphate dehydrogenase mRNA
Summary of the method: as §1

[4] = tested on: Rab GDP dissociation inhibitor β mRNA
Summary of the method: as §1

Apolipoprotein A1 mRNA = tested on: Apolipoprotein A1 mRNA
Summary of the method: as §1

[5] = tested on: heat shock protein 60 mRNA
Summary of the method: as §1

## CC1=C(/C=C/C(C)=C/C=C/C(C)=C/C(=O)O)C(C)(C)CCC1 [retinoic acid, Retinoic acid]
[1]
  Adenosylhomocysteinase mRNA levels: 1.28 ± 0.06
[2]
  Isocitrate dehydrogenase [NAD^+] subunit α mRNA levels: 1.36 ± 0.05
[3]
  Expression levels of glycerol-3-phosphate dehydrogenase mRNA: 0.91 ± 0.02
[4]
  Rab GDP dissociation inhibitor β mRNA levels: 1.02 ± 0.02
Apolipoprotein A1 mRNA
  Apolipoprotein A1 mRNA levels: 1.13 ± 0.02
[5]
  Expression levels of heat shock protein 60 mRNA: 0.95 ± 0.05
